In ChEMBL document CHEMBL1255259, “Phosphorothioate-modified oligodeoxynucleotides inhibit human cytomegalovirus replication by blocking virus entry” (Antimicrob Agents Chemother, 2008):
Calls of active or inactive are those of the source. The calls are words filed in the database; no cut-off is given here.

Experiments:
Human betaherpesvirus 5 [1] = assay: Antimicrobial activity against Human cytomegalovirus AD169 infected in 0.1 uM compound pretreated HELF assessed as inhibition of viral replication measured after 6 days post-infection; format: functional, organism-based
How it was run: (§1)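 HELF pretreated with ODN 1 h before infection with HCMV AD169 (MOI 1); ODN kept in medium after 2 h adsorption at 37°C. At 6 days p.i., cells plus supernatants sonicated and titrated by plaque assay on HELF; plaques counted microscopically, expressed as PFU/ml (log10) or % of control. IC50/IC90 by linear regression; duplicate wells, three independent experiments, means ± SD.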

Human betaherpesvirus 5 [2] = assay: Antimicrobial activity against 0.1 uM compound pretreated Human cytomegalovirus AD169 infected in HELF assessed as reduction in viral titer at 4 degC; format: functional, organism-based
How it was run: (§2)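 HCMV AD169 (10^4 PFU) incubated with ODN at 0.1 μM at 4 or 37°C for various times; samples then diluted to bring ODN below an antivirally active level; residual infectivity titrated by plaque assay on HELF. Means ± SD of three independent experiments.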

Human betaherpesvirus 5 [3] = assay: Antimicrobial activity against Human cytomegalovirus AD169 infected in 1 uM compound pretreated HELF assessed as inhibition of viral replication measured after 6 days post-infection; format: functional, organism-based; how it was run: as §1
Human betaherpesvirus 5 [4] = assay: Antimicrobial activity against Human cytomegalovirus AD169 infected in HELF assessed as inhibition of viral replication at 1 uM measured after 6 days post-infection; format: functional, organism-based
[5] = Cytotoxicity against HELF assessed as cell viability after 6 days by MTT assay; format: cell-based; conditions: human, HELF cells
How it was run: (§3)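 HELF exposed to rising ODN concentrations (up to 10 μM) for 6 days; viable cells measured by MTT. CC50 taken as concentration that cuts viability to 50%.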

[6] = Cytotoxicity against HELF assessed as cell viability by MTT assay after 6 days at <=10 uM; format: cell-based; conditions: human, 144 h; how it was run: as §3
Human betaherpesvirus 5 [7] = assay: Antimicrobial activity against Human cytomegalovirus AD169 infected in compound pretreated HELF assessed as inhibition of viral replication measured after 6 days post-infection; format: functional, organism-based; conditions: Human betaherpesvirus 5, AD169, HELF; how it was run: as §1
Human betaherpesvirus 5 [8] = assay: Antimicrobial activity against Human cytomegalovirus AD169 infected in HELF assessed as inhibition of viral replication at 0.1 uM measured after 6 days post-infection; format: functional, organism-based
Human betaherpesvirus 5 [9] = assay: Antimicrobial activity against 0.1 uM compound pretreated Human cytomegalovirus AD169 infected in HELF assessed as reduction in viral titer 37 degC; format: functional, organism-based; how it was run: as §2
Human alphaherpesvirus 1 [10] = assay: Antimicrobial activity against Human herpesvirus 1 infected in compound pretreated HELF assessed as inhibition of viral replication at 1 uM; format: functional, organism-based
How it was run: (§4)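 HELF pretreated with ODN (0.1 or 1 μM) 1 h before infection with a clinical HSV-1 isolate at MOI 0.1; ODN kept in medium after 2 h adsorption. Harvest at 48 h p.i., sonication, plaque titration on Vero cells. Means ± SD of three independent experiments.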

Human alphaherpesvirus 1 [11] = assay: Antimicrobial activity against Human herpesvirus 1 infected in compound pretreated HELF assessed as inhibition of viral replication at 0.1 uM; format: functional, organism-based; how it was run: as §4

IC50 (Human betaherpesvirus 5 [7]): 20 nM
IC90 (Human betaherpesvirus 5 [7]): 100 nM
Structure (SMILES): Cc1cn([C@H]2C[C@H](OP(O)(=S)OC[C@H]3O[C@@H](n4ccc(N)nc4=O)[C@H](O)[C@@H]3OP(O)(=S)OC[C@H]3O[C@@H](n4cnc5c(=O)[nH]c(N)nc54)[C@H](O)[C@@H]3OP(O)(=S)OC[C@H]3O[C@@H](n4cc(C)c(=O)[nH]c4=O)C[C@@H]3OP(O)(=S)OC[C@H]3O[C@@H](n4ccc(N)nc4=O)[C@H](O)[C@@H]3OP(O)(=S)OC[C@H]3O[C@@H](n4cnc5c(=O)[nH]c(N)nc54)[C@H](O)[C@@H]3OP(O)(=S)OC[C@H]3O[C@@H](n4cc(C)c(=O)[nH]c4=O)C[C@@H]3OP(O)(=S)OC[C@H]3O[C@@H](n4cc(C)c(=O)[nH]c4=O)C[C@@H]3OP(O)(=S)OC[C@H]3O[C@@H](n4cc(C)c(=O)[nH]c4=O)C[C@@H]3OP(O)(=S)OC[C@H]3O[C@@H](n4cc(C)c(=O)[nH]c4=O)C[C@@H]3OP(O)(=S)OC[C@H]3O[C@@H](n4cnc5c(=O)[nH]c(N)nc54)[C@H](O)[C@@H]3OP(O)(=S)OC[C@H]3O[C@@H](n4cc(C)c(=O)[nH]c4=O)C[C@@H]3OP(O)(=S)OC[C@H]3O[C@@H](n4ccc(N)nc4=O)[C@H](O)[C@@H]3OP(O)(=S)OC[C@H]3O[C@@H](n4cnc5c(=O)[nH]c(N)nc54)[C@H](O)[C@@H]3OP(O)(=S)OC[C@H]3O[C@@H](n4cc(C)c(=O)[nH]c4=O)C[C@@H]3OP(O)(=S)OC[C@H]3O[C@@H](n4cc(C)c(=O)[nH]c4=O)C[C@@H]3OP(O)(=S)OC[C@H]3O[C@@H](n4cc(C)c(=O)[nH]c4=O)C[C@@H]3OP(O)(=S)OC[C@H]3O[C@@H](n4cc(C)c(=O)[nH]c4=O)C[C@@H]3OP(O)(=S)OC[C@H]3O[C@@H](n4cc(C)c(=O)[nH]c4=O)C[C@@H]3OP(O)(=S)OC[C@H]3O[C@@H](n4cc(C)c(=O)[nH]c4=O)C[C@@H]3OP(O)(=S)OC[C@H]3O[C@@H](n4cc(C)c(=O)[nH]c4=O)C[C@@H]3OP(O)(=S)OC[C@H]3O[C@@H](n4ccc(N)nc4=O)[C@H](O)[C@@H]3OP(O)(=S)OC[C@H]3O[C@@H](n4cnc5c(=O)[nH]c(N)nc54)[C@H](O)[C@@H]3OP(O)(=S)OC[C@H]3O[C@@H](n4cnc5c(N)ncnc54)[C@H](O)[C@@H]3OP(O)(O)=S)[C@@H](CO)O2)c(=O)[nH]c1=O (some centres not stated)
inhibition (Human betaherpesvirus 5 [1]): Active
inhibition (Human betaherpesvirus 5 [2]): inactive
inhibition (Human betaherpesvirus 5 [3]): Active
inhibition (Human betaherpesvirus 5 [4]): inactive
CC50 at 144 h [5]: > 10000 nM
Activity [6]: Non-toxic
inhibition (Human betaherpesvirus 5 [8]): inactive
inhibition (Human betaherpesvirus 5 [9]): inactive
inhibition (Human alphaherpesvirus 1 [10]): inactive
inhibition (Human alphaherpesvirus 1 [11]): inactive
